C2C12 statin: protects C2C12 myotubes from simvastatin toxicity; rescue of ATP level, % at 7.49 µM; ATP luminescence, 48 h; scaled: DMSO 0, geranylgeraniol control 100; 0.78% of 330,000 active; AID 602340;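 active = mean ATP rescue above about 67%, or every replicate alone reaching that limit, limit read from the data, passing the limit was not always enough; inconclusive = no clear call, values can overlap the other calls; inactive = mean under the limit and some replicate under it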;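 note: myotubes were challenged with 10 µM simvastatin during compound exposure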
DENV2 CPE rescue: inhibitors of DENV2 cytopathic effect; 1.7% of 350,000 active; DENV2-infected cells, cytopathic effect rescue, plate reader; CPE inhibition, % at 9.99 µM; in the data active = CPE inhibition above about 20%, passing the limit was not always enough; inconclusive = no clear call, values can overlap the other calls; tested in BHK-21 cells;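 note: 0% = median of neutral control wells and 100% = median of positive control wells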
E-selectin induc: E-selectin induction on HUVECs. AID 686992. HUVEC E-selectin immunofluorescence imaging; normalized: neutral wells 0, TNF-alpha wells 100. 0.37% of 260,000 active. activation, % at 7.58 µM;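 active = mean E-selectin-positive cell signal at least 10% of the positive control, reached in at least 60% of replicates, without over 20% cell loss; inconclusive = no rule given, readout overlaps actives, possibly toxicity-flagged; inactive = the rest, including those meeting only one limit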
Target sequence (P16581 whole entry, looked up): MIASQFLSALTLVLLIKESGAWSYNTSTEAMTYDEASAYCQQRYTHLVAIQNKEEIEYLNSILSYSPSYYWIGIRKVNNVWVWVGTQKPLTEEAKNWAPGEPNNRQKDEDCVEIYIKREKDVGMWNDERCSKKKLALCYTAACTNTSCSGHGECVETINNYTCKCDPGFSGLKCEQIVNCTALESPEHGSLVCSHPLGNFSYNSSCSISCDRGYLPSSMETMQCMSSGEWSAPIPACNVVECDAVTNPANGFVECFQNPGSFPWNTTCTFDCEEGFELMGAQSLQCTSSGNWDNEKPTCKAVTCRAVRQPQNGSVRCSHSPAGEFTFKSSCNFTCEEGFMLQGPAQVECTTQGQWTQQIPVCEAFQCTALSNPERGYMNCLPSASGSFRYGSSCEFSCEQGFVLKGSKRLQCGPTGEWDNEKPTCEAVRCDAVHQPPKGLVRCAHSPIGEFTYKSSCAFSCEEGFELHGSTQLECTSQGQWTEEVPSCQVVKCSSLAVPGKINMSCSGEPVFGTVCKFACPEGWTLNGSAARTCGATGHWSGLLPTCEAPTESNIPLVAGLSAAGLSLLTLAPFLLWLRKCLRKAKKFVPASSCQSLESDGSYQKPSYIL
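Test system: HUVEC; input: 3,000 HUVEC/well; measured by: immunofluorescence imaging; read-out: % PE-positive cells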
Numbers without * were called inactive; ? = inconclusive; . = no result given; ! = not active in a repeat. Most compounds without a hit are left out; they make up all but 2.2% or so of the library.

SMILES | C2C12 statin | DENV2 CPE rescue | E-selectin induc
COc1ccc2c3c([nH]c2c1)[C@@H](CO)N(Cc1ccccc1Cl)CC31CCN(C(=O)C2CC2)CC1 | . | ? | -0.1
COc1ccc2c3c(n(C)c2c1)[C@@H](CO)N(S(=O)(=O)c1ccc(C)cc1)CC31CN(S(=O)(=O)c2ccc(C)cc2)C1 | . | 62.7* | -0.3
NC(=O)NC(=O)CSc1nc(-c2ccccc2)c(-c2ccccc2)n1CC1CCCO1 (centres undefined) | 139.5* | . | .
C[C@@H]1CN([C@H](C)CO)C(=O)CCCn2nncc2CO[C@@H]1CN(C)C(=O)Cc1ccccc1 | 2.6 | 32.8*! | -1.7
Oc1ccc(C=NNc2nc3ccccc3s2)c(O)c1 | 117.4* | 4.4 | 0.1
Cc1c(NC(=O)c2cccc(NC(=O)Cc3ccc(Cl)cc3)c2)c(=O)n(-c2ccccc2)n1C | 11.9 | -5.5 | 6.2
COc1ccc(N2CCN(C(c3cc4cc(C)ccc4[nH]c3=O)c3nnnn3Cc3ccccc3)CC2)cc1 (centres undefined) | 75.0* | . | .
C[C@H]1CN([C@@H](C)CO)C(=O)c2cc(NC(=O)Cn3cnnn3)ccc2O[C@H]1CN(C)Cc1ccc(Cl)c(Cl)c1 | 46.3 | -1.5 | .
CCCNC(=O)[C@H]1[C@H](CO)[C@H]2Cn3c(ccc(C4=CCCCC4)c3=O)[C@@H]1N2CCC | -15.2 | ? | -0.1
CC(=O)Nc1ccc2c(c1)C(=O)N(c1ccc(C)cc1)C2=O | 76.6* | . | .
COC(=O)CN(c1cc(Cl)ccc1OC)S(=O)(=O)c1ccc(OC)c(OC)c1 | . | 60.9* | .
O=C(C1=C(O)C(=O)N(CCN2CCOCC2)C1c1ccc(F)cc1)c1cc2ccccc2o1 (centres undefined) | 19.6 | 10.5 | .
Cc1ccc(NC(=O)CSc2nccn2C)cc1F | -6.2 | 18.4 | -0.4
CC(C)CCNc1ncnc2c1nnn2Cc1ccccc1 | -3.7 | -3.8 | .
CCOc1ccc(/C=C2\SC(=O)N(CCNC(=O)CN3C(=O)NC4(CCCC4)C3=O)C2=O)cc1OC | . | 55.6* | -0.1
CCOC(=O)[C@]12CCCC=C1N(CCC1=CCCCC1)C(=O)[C@H](CC(=O)NCc1ccc(OC)c(OC)c1)C2 | . | 38.0* | -0.3
COc1ccccc1-c1ccc2c(c1)O[C@@H](CN(C)CC1CC1)[C@@H](C)CN([C@@H](C)CO)S2(=O)=O | -16.0 | . | 0.3
Cc1ccc(S(=O)(=O)N2CCN(C(=O)n3ccnc3)CC2)cc1 | -11.2 | -8.3 | .
C[C@H](CO)N1C[C@H](C)[C@H](CN(C)Cc2ccc(C(=O)O)cc2)Oc2ccc(NC(=O)CCC(F)(F)F)cc2CC1=O | -11.2 | 0.8 | .
O=C(Nc1ccc2c(c1)[C@@H]1C[C@@H](CC(=O)N3CCCCC3)O[C@@H](CO)[C@@H]1O2)NC1CCCC1 | -11.1 | 10.0 | -0.1
O=C(NCC1CC1)[C@H]1[C@H](CO)[C@H]2Cn3c(cccc3=O)[C@H]2N1Cc1cccc(F)c1 | . | 4.5 | 1.5
CCOc1cc(N2CCOCC2)c(OCC)cc1NC(=O)Cc1ccc(OC)c(OC)c1 | 39.6 | . | .
CO[C@H]1CN(C)C(=O)c2cc(NS(=O)(=O)c3ccccc3Cl)ccc2OC[C@@H](C)NC[C@@H]1C | 1.3 | -7.6 | 0.1
COc1cccc(CN2CCNC(=O)C2CC(=O)NCCN2CCCCC2=O)c1 (centres undefined) | 85.9* | 15.3 | .
Cc1cc(C(=O)Nc2cccc3c2O[C@@H](CN(C)C(=O)NC2CCCCC2)[C@H](C)CN([C@H](C)CO)C3=O)n(C)n1 | 1.9 | -4.5 | -16.5
SMILES | C2C12 statin | DENV2 CPE rescue | E-selectin induc
COC(=O)CCc1c[nH]c2ccc([N+](=O)[O-])cc12 | -3.5 | -4.4 | 0.0
C[C@H](CO)N1C[C@H](C)[C@@H](CN(C)C(=O)Nc2ccccc2)Oc2c(NS(=O)(=O)c3ccc(Cl)cc3)cccc2C1=O | 6.6 | -0.7 | -0.2
C[C@H](CO)N1C[C@H](C)[C@H](CN(C)C(=O)[C@H]2CCCN2C)OCc2ccccc2-c2c(n(C)c3ccccc23)C1=O | -24.2 | -2.7 | -3.3
O=S(=O)(c1ccc(F)cc1)N1CC[C@H]2[C@H](CO)Nc3ccc(-c4ccc(F)cc4)cc3[C@H]21 | 6.9 | 14.1 | -0.2
O=C(C1CCCC1)N1C[C@@H]2[C@H](c3ccccc31)[C@@H](CO)N2C(=O)Cc1ccccn1 | -0.2 | 33.6* | -0.1
CC(C)CC(NC(=O)C1CCC(C)CC1)C(=O)NCc1cccnc1 (centres undefined) | -0.9 | . | .
Cc1ccc(/C=N/NC(=O)c2cc3c(ccc4ccccc43)o2)o1 | -5.2 | -2.4 | -0.1
CS(=O)(=O)N1CC2(C1)[C@@H](c1ccccc1)[C@@H](CO)N2CCC(F)(F)F | . | 20.5* | -0.1
C=CCN1C(=O)[C@]2(O[C@H](CCn3cc(CCO)nn3)[C@@H]([Si](C)(C)c3ccc(OC)cc3)[C@@H]2C)c2cc(N3C(=O)c4cccc5cccc3c45)ccc21 | . | 9.1 | .
Cc1csc(NC(=O)CCn2c(=O)oc3ccc(Cl)cc32)n1 | 24.6 | 7.3 | .
Cc1ccc(S(=O)(=O)N(C)C[C@H]2Oc3ccc(NS(=O)(=O)c4ccc(F)cc4)cc3C(=O)N([C@H](C)CO)C[C@@H]2C)cc1 | -38.3 | 81.8* | 1.2
CN(CC(=O)Nc1cccc(F)c1)C(=O)CSc1nc2ccccc2s1 | -0.2 | 60.7* | 2.5
Cc1ccc(-c2cccc(C3CC=CC4C3C(=O)N(Cc3ccccc3)C4c3ccc(C(F)(F)F)cc3)c2)cc1 (centres undefined) | -4.6 | 93.1* | -0.1
O=C(CSc1nc2c(cnn2-c2ccc(Cl)cc2)c(=O)[nH]1)N1CCCc2ccccc21 | -11.6 | . | .
C[C@@H]1CN([C@H](C)CO)C(=O)c2cc(NC(=O)Nc3ccc(F)cc3)ccc2O[C@@H](C)CCCCO[C@H]1CN(C)C | -11.2 | 41.8* | 0.3
Cc1ccc(S(=O)(=O)N2CCC(C(=O)NCc3cccnc3)CC2)cc1 | 6.4 | -0.8 | .
N#C[C@@H]1[C@H](c2ccc(-c3cccc(F)c3)cc2)[C@H](CO)N1S(=O)(=O)c1cccc(F)c1 | -8.8 | -18.9 | 0.2
CO[C@H]1CN(C)C(=O)c2cc(NC(C)=O)ccc2OC[C@@H](C)N(C(=O)C2CCC2)C[C@@H]1C | 0.8 | 9.0 | 0.0
C[C@H](CO)N1C[C@H](C)[C@@H](CN(C)S(=O)(=O)c2ccc(F)cc2)OCCCC[C@H](C)Oc2ccc(N(C)C)cc2C1=O | 14.2 | 15.0 | -0.1
CN1C[C@@H]2[C@H](c3ccccc31)[C@H](CO)N2C(=O)c1ccccn1 | 18.4 | -5.3 | 0.6
C[C@@H]1CCCCO[C@H](CN(C)C(=O)c2ccccc2)[C@H](C)CN([C@@H](C)CO)C(=O)c2cc(NC(=O)CCCCCC(=O)Nc3ccccc3N)ccc2O1 | . | 20.3* | .

Screening results from PubChem BioAssay.
